Measured values published in ChEMBL document CHEMBL1146728, “Statin-derived 1,3-oxazinan-2-ones as submicromolar inhibitors of LFA-1/ICAM-1 interaction: stabilization of the metabolically labile vanillyl side chain” (Bioorg Med Chem Lett, 2004).

Columns and labels:
[1] = molecular target: T1, Intercellular adhesion molecule (ICAM-1), Integrin alpha-L/beta-2 (Homo sapiens, UniProt P05107+P20701); test: In vitro inhibition of recombinant ICAM-1 binding to purified immobilized LFA-1 using cell-free assay; assay type: functional
T1 sequence (P20701 whole entry): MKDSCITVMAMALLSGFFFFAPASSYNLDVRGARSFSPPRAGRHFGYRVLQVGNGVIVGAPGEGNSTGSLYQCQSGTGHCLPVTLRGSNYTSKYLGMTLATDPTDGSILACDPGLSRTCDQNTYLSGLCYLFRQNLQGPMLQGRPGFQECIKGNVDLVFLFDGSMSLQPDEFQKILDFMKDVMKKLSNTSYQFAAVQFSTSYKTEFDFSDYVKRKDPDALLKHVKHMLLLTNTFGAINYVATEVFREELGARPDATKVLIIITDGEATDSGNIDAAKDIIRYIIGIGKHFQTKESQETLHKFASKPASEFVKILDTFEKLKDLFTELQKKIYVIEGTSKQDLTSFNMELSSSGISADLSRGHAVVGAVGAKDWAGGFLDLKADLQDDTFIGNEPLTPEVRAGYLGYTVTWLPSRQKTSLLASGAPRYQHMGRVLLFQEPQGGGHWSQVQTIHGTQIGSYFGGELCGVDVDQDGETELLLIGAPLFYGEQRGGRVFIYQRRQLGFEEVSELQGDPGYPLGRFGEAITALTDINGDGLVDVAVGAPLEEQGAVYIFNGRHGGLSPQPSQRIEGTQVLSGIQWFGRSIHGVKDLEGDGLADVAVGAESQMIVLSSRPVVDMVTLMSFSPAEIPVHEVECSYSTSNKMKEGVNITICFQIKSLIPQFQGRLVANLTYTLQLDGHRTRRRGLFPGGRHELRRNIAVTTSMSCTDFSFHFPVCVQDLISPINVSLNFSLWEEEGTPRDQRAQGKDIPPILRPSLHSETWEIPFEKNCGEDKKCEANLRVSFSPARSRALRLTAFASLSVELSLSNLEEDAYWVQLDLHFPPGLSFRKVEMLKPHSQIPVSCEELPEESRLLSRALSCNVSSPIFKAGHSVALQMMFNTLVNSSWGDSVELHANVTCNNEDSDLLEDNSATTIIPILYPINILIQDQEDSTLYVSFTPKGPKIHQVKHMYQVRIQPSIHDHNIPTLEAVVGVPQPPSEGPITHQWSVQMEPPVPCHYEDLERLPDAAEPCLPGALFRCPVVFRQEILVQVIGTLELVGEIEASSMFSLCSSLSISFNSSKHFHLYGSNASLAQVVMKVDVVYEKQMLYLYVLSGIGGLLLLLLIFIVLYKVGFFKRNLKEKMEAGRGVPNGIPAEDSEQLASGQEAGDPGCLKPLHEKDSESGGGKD
T1 sequence (P05362 whole entry, further chain): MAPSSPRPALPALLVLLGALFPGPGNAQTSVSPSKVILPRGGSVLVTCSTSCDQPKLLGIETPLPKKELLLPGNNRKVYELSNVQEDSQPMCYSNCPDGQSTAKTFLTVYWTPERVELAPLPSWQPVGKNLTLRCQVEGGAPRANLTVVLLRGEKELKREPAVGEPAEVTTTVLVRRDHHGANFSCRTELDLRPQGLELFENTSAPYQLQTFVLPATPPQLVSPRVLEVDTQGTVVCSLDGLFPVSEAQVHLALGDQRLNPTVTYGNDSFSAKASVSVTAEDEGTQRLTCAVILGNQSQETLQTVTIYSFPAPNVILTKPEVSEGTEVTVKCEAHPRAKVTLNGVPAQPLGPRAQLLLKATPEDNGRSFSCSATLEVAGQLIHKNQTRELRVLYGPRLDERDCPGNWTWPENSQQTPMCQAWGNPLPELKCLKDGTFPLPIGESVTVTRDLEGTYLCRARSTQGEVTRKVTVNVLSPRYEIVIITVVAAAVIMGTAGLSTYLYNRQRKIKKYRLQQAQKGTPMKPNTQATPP
T1 sequence (P05107 whole entry): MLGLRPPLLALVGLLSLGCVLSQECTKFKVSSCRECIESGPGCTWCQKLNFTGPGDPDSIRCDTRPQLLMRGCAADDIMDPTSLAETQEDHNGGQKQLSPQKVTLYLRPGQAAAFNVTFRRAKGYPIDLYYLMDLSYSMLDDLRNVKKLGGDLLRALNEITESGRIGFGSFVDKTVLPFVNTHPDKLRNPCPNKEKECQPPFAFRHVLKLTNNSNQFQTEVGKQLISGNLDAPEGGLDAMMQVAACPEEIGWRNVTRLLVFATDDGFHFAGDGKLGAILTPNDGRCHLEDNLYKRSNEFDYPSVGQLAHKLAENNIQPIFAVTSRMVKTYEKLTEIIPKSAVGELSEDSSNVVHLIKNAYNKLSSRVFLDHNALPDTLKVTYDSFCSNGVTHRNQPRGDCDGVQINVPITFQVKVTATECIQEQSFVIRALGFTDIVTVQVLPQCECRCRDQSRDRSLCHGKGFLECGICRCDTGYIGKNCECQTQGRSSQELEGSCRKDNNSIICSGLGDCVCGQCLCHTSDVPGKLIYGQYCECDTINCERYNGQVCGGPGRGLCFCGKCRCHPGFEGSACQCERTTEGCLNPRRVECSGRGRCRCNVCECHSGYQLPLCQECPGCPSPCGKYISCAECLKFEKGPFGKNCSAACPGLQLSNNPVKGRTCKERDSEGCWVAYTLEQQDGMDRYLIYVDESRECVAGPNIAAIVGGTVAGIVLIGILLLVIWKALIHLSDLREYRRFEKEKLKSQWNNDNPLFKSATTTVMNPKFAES

[2] = molecular target: T1, Intercellular adhesion molecule (ICAM-1), Integrin alpha-L/beta-2; test: Inhibition of HUT78 cell adhesion to immobilized ICAM-1 protein; assay type: functional, cell-based
Mus musculus [3] = test: Anti-inflammatory activity against murine model of allergic contact dermatitis (mACD) after single oral administration (1 mg/kg) (in vivo); assay type: functional
In short: (§1)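 Oxazolone-sensitized mice, eight per group, challenged with 10 µL of 2.0% oxazolone on the inner surface of the right ear; unchallenged left ear served as control. Single oral dose of compound given 2 h after challenge. Ear weight difference at 24 h used as swelling measure. Result is % inhibition versus vehicle controls, mean ± SEM, ANOVA/Dunnett or H/U-test.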

Mus musculus [4] = test: Anti-inflammatory activity against murine model of allergic contact dermatitis (mACD) after single oral administration (0.1 mg/kg) (in vivo); assay type: functional; in short: as §1
[5] = Intrinsic clearance in human liver microsomes was determined; assay type: ADME, Microsome; conditions: read-out: Clearance
In short: (§2)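 Pooled liver microsomes at 0.15 mg/mL protein, compound at 1 µM, in 100 mM phosphate buffer pH 7.4 with 5 mM MgCl2, 1 mM EDTA, 0.35 mg/mL albumin and alamethicin, at 37°C. Started with final 4 mM UDPGA plus 1 mM NADPH and stopped at 5 and 20 min with ACN containing 0.02% FA. Single incubations, clearance in µL/min/mg.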

[6] = Intrinsic clearance in rat liver microsomes was determined; assay type: ADME, Microsome; conditions: read-out: Clearance; in short: as §2

Compound | IC50 [1] [nM] | IC50 [2] [nM] | Inhibition (Mus musculus [3]) [%] | Inhibition (Mus musculus [4]) [%] | microsomal CLint [5] [µL/min/mg] | microsomal CLint [6] [µL/min/mg]
CC[C@H](C)C(=O)O[C@H]1C[C@@H](C)C=C2C=C[C@H](C)[C@H](CC[C@@H]3C[C@H](CC(=O)OC)N(Cc4ccc(C(=O)NC)cc4)C(=O)O3)[C@H]21 | 1300 | > 30000 | 8 |  |  | 
CC[C@H](C)C(=O)O[C@H]1C[C@@H](C)C=C2C=C[C@H](C)[C@H](CC[C@@H]3C[C@H](CC(=O)OC)N(Cc4ccc5c(c4)OCO5)C(=O)O3)[C@H]21 | 1000 | 2590 | 42 | 32 |  | 
CC[C@H](C)C(=O)O[C@H]1C[C@@H](C)C=C2C=C[C@H](C)[C@H](CC[C@@H]3C[C@H](CC(=O)NC)N(Cc4ccc5c(c4)OCO5)C(=O)O3)[C@H]21 | 170 | 6420 | 29 | 28 | 383 | 100
CC[C@H](C)C(=O)O[C@H]1C[C@@H](C)C=C2C=C[C@H](C)[C@H](CC[C@@H]3C[C@H](CC(=O)NC)N(Cc4ccc5c(c4)OC(F)(F)O5)C(=O)O3)[C@H]21 | 1150 | 5590 | 19 |  | > 500 | 207
CC[C@H](C)C(=O)O[C@H]1C[C@@H](C)C=C2C=C[C@H](C)[C@H](CC[C@@H]3C[C@H](CC(=O)NC)N(Cc4ccc(C(=O)O)cc4)C(=O)O3)[C@H]21 | 870 | > 30000 | 21 |  | 205 | 214
CC[C@H](C)C(=O)O[C@H]1C[C@@H](C)C=C2C=C[C@H](C)[C@H](CC[C@@H]3C[C@H](CC(=O)NC)N(Cc4ccc(C(=O)NC)cc4)C(=O)O3)[C@H]21 | 620 | > 30000 | 26 | 32 | > 500 | > 500
CC[C@H](C)C(=O)O[C@H]1C[C@@H](C)C=C2C=C[C@H](C)[C@H](CC[C@@H]3C[C@H](CC(=O)NC)N(CCc4ccc(O)c(OC)c4)C(=O)O3)[C@H]21 | 800 | 9500 | 43 | 29 | > 500 | > 500
CC[C@H](C)C(=O)O[C@H]1C[C@@H](C)C=C2C=C[C@H](C)[C@H](CC[C@@H]3C[C@H](CC(=O)OC)N(Cc4ccc5c(c4)OC(F)(F)O5)C(=O)O3)[C@H]21 | > 30000 | > 30000 | -3 |  |  | 
CC[C@H](C)C(=O)O[C@H]1C[C@@H](C)C=C2C=C[C@H](C)[C@H](CC[C@@H]3C[C@H](CC(=O)NC)N(Cc4cccc(OC)c4)C(=O)O3)[C@H]21 | 270 | 6500 | 21 |  | 55 | 123
CC[C@H](C)C(=O)O[C@H]1C[C@@H](C)C=C2C=C[C@H](C)[C@H](CC[C@@H]3C[C@H](CC(=O)OC)N(Cc4cccc(OC)c4)C(=O)O3)[C@H]21 | 680 | 4500 | 23 |  |  | 
CC[C@H](C)C(=O)O[C@H]1C[C@@H](C)C=C2C=C[C@H](C)[C@H](CC[C@@H]3C[C@H](CC(=O)NC)N(Cc4ccc(C(C)(C)O)cc4)C(=O)O3)[C@H]21 | 1500 |  | 26 | 9 | > 500 | > 500
CC[C@H](C)C(=O)O[C@H]1C[C@@H](C)C=C2C=C[C@H](C)[C@H](CC[C@@H]3C[C@H](CC(=O)NC)N(Cc4ccc(O)c(OC)c4)C(=O)O3)[C@H]21 | 50 | 250 | 47 | 39 | > 500 | > 500
CC[C@H](C)C(=O)O[C@H]1C[C@@H](C)C=C2C=C[C@H](C)[C@H](CC[C@@H]3C[C@H](CC(=O)OC)N(Cc4ccc(O)c(OC)c4)C(=O)O3)[C@H]21 | 50 | 120 | 46 | 16 |  | 
CC[C@H](C)C(=O)O[C@H]1C[C@@H](C)C=C2C=C[C@H](C)[C@H](CC[C@@H]3C[C@H](CC(=O)OC)N(CCc4ccc(O)c(OC)c4)C(=O)O3)[C@H]21 | 640 | 20500 | 30 | 9 |  | 
CC[C@H](C)C(=O)O[C@H]1C[C@@H](C)C=C2C=C[C@H](C)[C@H](CC[C@@H]3C[C@H](CC(=O)OC)N(Cc4ccc(C(C)(C)O)cc4)C(=O)O3)[C@H]21 | 3000 | 7690 | 33 | 12 |  | 
